These results are taken from ChEMBL document CHEMBL4831543, “Design of Transmembrane Mimetic Structural Probes to Trap Different Stages of γ-Secretase-Substrate Interaction” (J Med Chem, 2021).

In assay [1] the target is T1, Gamma-secretase (Homo sapiens) (UniProt Q96BI3+Q9NZ42+Q8WW43+P49768+Q92542+P49810). As to the kind of experiment: Inhibition of HPI-Bpa-Bt labelling of gamma secretase (unknown origin) expressed in HEK293 cells at 10 uM preincubated for 1.5 hrs followed by irradiation for 30 mins by Western blot analysis. The format is cell-based. To be noted: time 2.0 hrs. Put shortly:
(§1)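 Purified γ-secretase, 2 nM, preincubated 30 min at 37 °C in assay buffer (50 mM HEPES pH 7.0, 150 mM NaCl, 0.025% DOPC, 0.1% DOPE, 0.25% CHAPSO). Biotinylated photoprobe added at 1 μM, with or without 10 μM competitor, for 1.5 h at 37 °C. UV 350 nm for 30 min on ice, streptavidin pull-down, six washes. Presenilin-1 NTF detected by western blot.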

The target in assay [2] is T1, Gamma-secretase (Homo sapiens). Kind of assay: Inhibition of TSA-Bpa-Bt labelling of gamma secretase (unknown origin) expressed in HEK293 cells at 10 uM preincubated for 1.5 hrs followed by irradiation for 30 mins by Western blot analysis. The format is cell-based. To be noted: time 2.0 hrs. Put shortly:
as §1

In assay [3] the target is Gamma-secretase. As to the kind of experiment: Inhibition of gamma secretase (unknown origin) expressed in HEK293 cells assessed as reduction of A-beta40 levels using C100-FLAG as substrate incubated for 2 hrs by sandwich ELISA. The format is cell-based, Homo sapiens.
For assay [4], the target named is T1, Gamma-secretase (Homo sapiens). As to the kind of experiment: Competitive inhibition of TSA 1 binding to gamma secretase (unknown origin). The format is protein-complex assay. Put shortly: (§2)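 Cross-competition kinetics using the standard activity assay. Purified γ-secretase from suspension HEK293 cells, expressed from a tetracistronic vector, in detergent-lipid buffer (HEPES pH 7.0, DOPC, DOPE, CHAPSO). Varying concentrations of two inhibitors titrated against each other, with C100Flag held at 0.50 μM. Aβ40 measured by sandwich ELISA. Data plotted as reciprocal plots and fit to a two-inhibitor equation.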

Assay [5] has the same target. As to the kind of experiment: Competitive inhibition of HPI 2 binding to gamma secretase (unknown origin). The format is protein-complex assay. A digest of the protocol:
as §2

Assay [6] has as its target Gamma-secretase. Kind of assay: Noncompetitive inhibition of gamma secretase (unknown origin) expressed in HEK293 cells assessed as reduction of A-beta40 levels using varying level of C100-FLAG as substrate incubated for 2 hrs by double reciprocal plot analysis. The format is cell-based, Homo sapiens. A digest of the protocol:
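1 nM purified γ-secretase from suspension HEK293 cells (tetracistronic pMLINK) in HEPES pH 7.0, NaCl, DOPC, DOPE, 0.25% CHAPSO. Preincubated 30 min at 37 °C, then given inhibitor in DMSO (2% final) with C100Flag at 0–4.5 μM. Reaction run 2 h at 37 °C; Aβ40 read by sandwich ELISA. Ki obtained by fitting to a noncompetitive inhibition equation.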

SMILES strings stand for the structures. The source made the active and inactive calls. The calls are words filed in the database; no cut-off is given here.

On to `CC[C@H](C)[C@H](NC(=O)[C@@H](NC(=O)[C@@H](NC(=O)C(C)(C)NC(=O)CNC(=O)[C@@H](NC(=O)OC(C)(C)C)C(C)C)C(C)C)C(C)C)C(=O)NC(C)(C)C(=O)N[C@@H](Cc1ccccc1)C(=O)N[C@H](C(=O)NC(C)(C)C(=O)NCC(=O)NCC(=O)NCC(=O)N[C@H](C(=O)N[C@@H](Cc1ccccc1)[C@H](O)CN(Cc1ccccc1)C(=O)N[C@@H](CC(C)C)C(=O)N[C@H](C(N)=O)C(C)C)C(C)C)C(C)C`, for which the inhibition entry in assay [1] and in assay [2] was “Active” throughout.

As for `CC[C@H](C)[C@H](NC(=O)[C@@H](NC(=O)[C@@H](NC(=O)C(C)(C)NC(=O)CNC(=O)[C@@H](NC(=O)OC(C)(C)C)C(C)C)C(C)C)C(C)C)C(=O)NC(C)(C)C(=O)N[C@H](C(=O)N[C@H](C(=O)NC(C)(C)C(=O)NCCCCC(=O)N[C@H](C(=O)N[C@@H](Cc1ccccc1)[C@H](O)CN(Cc1ccccc1)C(=O)N[C@@H](CC(C)C)C(=O)N[C@H](C(N)=O)C(C)C)C(C)C)C(C)C)[C@@H](C)O`, on Gamma-secretase [3], the IC50 is 3.2 nM. On to `CC[C@H](C)C(NC(=O)[C@@H](NC(=O)C(C)(C)NC(=O)[C@@H](NC(=O)[C@H](Cc1ccccc1)NC(=O)C(C)(C)NC(=O)[C@@H](NC(=O)[C@@H](NC(=O)[C@@H](NC(=O)C(C)(C)NC(=O)CNC(=O)[C@@H](NC(=O)OC(C)(C)C)C(C)C)C(C)C)C(C)C)[C@@H](C)CC)C(C)C)C(C)C)C(=O)N[C@H](C(=O)N[C@H](C(=O)N[C@@H](Cc1ccccc1)[C@H](O)CN(Cc1ccccc1)C(=O)N[C@@H](CC(C)C)C(=O)N[C@H](C(N)=O)C(C)C)C(C)C)C(C)C` (some centres not stated), for which the IC50 at Gamma-secretase [3] stood at 58.9 nM. Regarding `CC[C@H](C)[C@H](NC(=O)[C@@H](NC(=O)[C@@H](NC(=O)C(C)(C)NC(=O)CNC(=O)[C@@H](NC(=O)OC(C)(C)C)C(C)C)C(C)C)C(C)C)C(=O)NC(C)(C)C(=O)N[C@H](C(=O)N[C@H](C(=O)NC(C)(C)C(=O)NCCCCCCCCC(=O)N[C@H](C(=O)N[C@@H](Cc1ccccc1)[C@H](O)CN(Cc1ccccc1)C(=O)N[C@@H](CC(C)C)C(=O)N[C@H](C(N)=O)C(C)C)C(C)C)C(C)C)[C@@H](C)O`, the IC50 on Gamma-secretase [3] is 1.1 nM. For the compound `CC[C@H](C)[C@H](NC(=O)[C@@H](NC(=O)[C@@H](NC(=O)C(C)(C)NC(=O)CNC(=O)[C@@H](NC(=O)OC(C)(C)C)C(C)C)C(C)C)C(C)C)C(=O)NC(C)(C)C(=O)N[C@H](C(=O)N[C@H](C(=O)NC(C)(C)C(=O)NCCCCCCCCCCCC(=O)N[C@H](C(=O)N[C@@H](Cc1ccccc1)[C@H](O)CN(Cc1ccccc1)C(=O)N[C@@H](CC(C)C)C(=O)N[C@H](C(N)=O)C(C)C)C(C)C)C(C)C)[C@@H](C)O`, the IC50 at Gamma-secretase [3] came to 0.87 nM. For the compound `CC[C@H](C)[C@H](NC(=O)[C@@H](NC(=O)[C@@H](NC(=O)C(C)(C)NC(=O)CNC(=O)[C@@H](NC(=O)OC(C)(C)C)C(C)C)C(C)C)C(C)C)C(=O)NC(C)(C)C(=O)N[C@H](C(=O)N[C@H](C(=O)NC(C)(C)C(=O)NCCC(=O)N[C@H](C(=O)N[C@@H](Cc1ccccc1)[C@H](O)CN(Cc1ccccc1)C(=O)N[C@@H](CC(C)C)C(=O)N[C@H](C(N)=O)C(C)C)C(C)C)C(C)C)[C@@H](C)O`, on Gamma-secretase [3], the IC50 came out at 6 nM. `CC[C@H](C)[C@@H](NC(=O)[C@H](NC(=O)[C@H](NC(=O)C(C)(C)NC(=O)CNC(=O)[C@H](NC(=O)OC(C)(C)C)C(C)C)C(C)C)C(C)C)C(=O)NC(C)(C)C(=O)N[C@@H](C(=O)N[C@@H](C(=O)NC(C)(C)C(=O)NCCCCCCCCCCC(=O)N[C@H](C(=O)N[C@@H](Cc1ccccc1)[C@H](O)CN(Cc1ccccc1)C(=O)N[C@@H](CC(C)C)C(=O)N[C@H](C(N)=O)C(C)C)C(C)C)C(C)C)[C@@H](C)O`: the inhibition entry in assay [4], in assay [5], in assay [1] and in assay [2] was “Active” each time.

With `COC(=O)[C@@H](NC(=O)[C@H](CC(C)C)NC(=O)N(Cc1ccccc1)C[C@@H](O)[C@H](Cc1ccccc1)NC(=O)[C@@H](NC(=O)OC(C)(C)C)C(C)C)C(C)C`, the inhibition entry in assay [5] and in assay [1] was “inactive” throughout. The inhibition result in assay [2] is “Active”.

In the case of `CC[C@H](C)[C@H](NC(=O)[C@@H](NC(=O)[C@@H](NC(=O)C(C)(C)NC(=O)CNC(=O)[C@@H](NC(=O)OC(C)(C)C)C(C)C)C(C)C)C(C)C)C(=O)NC(C)(C)C(=O)N[C@H](C(=O)N[C@H](C(=O)NC(C)(C)C(=O)NCCCCCCC(=O)N[C@H](C(=O)N[C@@H](Cc1ccccc1)[C@H](O)CN(Cc1ccccc1)C(=O)N[C@@H](CC(C)C)C(=O)N[C@H](C(N)=O)C(C)C)C(C)C)C(C)C)[C@@H](C)O`, on Gamma-secretase [3], the IC50 came out at 1.5 nM. In the case of `CC[C@H](C)[C@H](NC(=O)[C@@H](NC(=O)[C@@H](NC(=O)C(C)(C)NC(=O)CNC(=O)[C@@H](NC(=O)OC(C)(C)C)C(C)C)C(C)C)C(C)C)C(=O)NC(C)(C)C(=O)N[C@H](C(=O)N[C@H](C(=O)NC(C)(C)C(=O)NCCCCCCCCCCC(=O)N[C@H](C(=O)N[C@@H](Cc1ccccc1)[C@H](O)CN(Cc1ccccc1)C(=O)N[C@@H](CC(C)C)C(=O)N[C@H](C(N)=O)C(C)C)C(C)C)C(C)C)[C@@H](C)O`, the Ki on Gamma-secretase [6] was found to be 0.65 nM. The IC50 on Gamma-secretase [3] turned out to be 0.7 nM. With `CC[C@H](C)[C@H](NC(=O)[C@@H](NC(=O)[C@@H](NC(=O)C(C)(C)NC(=O)CNC(=O)[C@@H](NC(=O)OC(C)(C)C)C(C)C)C(C)C)C(C)C)C(=O)NC(C)(C)C(=O)N[C@H](C(=O)N[C@H](C(=O)NC(C)(C)C(=O)OC)C(C)C)[C@@H](C)O`, the IC50 on Gamma-secretase [3] turned out to be 34.8 nM. On to `CC[C@H](C)[C@H](NC(=O)[C@@H](NC(=O)[C@@H](NC(=O)C(C)(C)NC(=O)CNC(=O)[C@@H](NC(=O)OC(C)(C)C)C(C)C)C(C)C)C(C)C)C(=O)NC(C)(C)C(=O)N[C@H](C(=O)N[C@H](C(=O)NC(C)(C)C(=O)N[C@H](C(=O)N[C@@H](Cc1ccccc1)[C@H](O)CN(Cc1ccccc1)C(=O)N[C@@H](CC(C)C)C(=O)N[C@H](C(N)=O)C(C)C)C(C)C)C(C)C)[C@@H](C)O`, for which, on Gamma-secretase [3], the IC50 stood at 7.5 nM. Consider `CC[C@H](C)[C@H](NC(=O)[C@@H](NC(=O)[C@@H](NC(=O)C(C)(C)NC(=O)CNC(=O)[C@@H](NC(=O)OC(C)(C)C)C(C)C)C(C)C)C(C)C)C(=O)NC(C)(C)C(=O)N[C@@H](Cc1ccccc1)C(=O)N[C@H](C(=O)NC(C)(C)C(=O)OC)C(C)C`, for which the inhibition entry in assay [4] and in assay [2] was “inactive” in each case. Also, in assay [1], the inhibition entry is “Active”.
